This is an account of results in ChEMBL document CHEMBL1134454, “Synthesis and evaluation of oxodioxolenylmethyl carbamate prodrugs of pseudomycins” (2001).

Values after ≈ are worked out from the molar mass of the structure shown. Bridge positions count the residues as written; N and C are the ends. Square brackets hold non-standard residues; d marks the D form. Peptide text beside a SMILES is read from it. * marks the point of attachment. Tetradecanoyl(3R-OH) = CCCCCCCCCCC[C@@H](O)CC(=O)*; Asp(3S-OH) = N[C@H](C(=O)O)[C@H](O)C(=O)O; Thr(4-Cl) = N[C@H](C(=O)O)[C@H](O)CCl; aThr = C[C@H](O)[C@H](N)C(=O)O; dDab = NCC[C@@H](N)C(=O)O; Dab = NCC[C@H](N)C(=O)O; Dhb = C/C=C(\N)C(=O)O

Assay [1] is filed under the species Mus musculus. The assay is described as follows: Drug concentration required to achieve 50% survival of fungal infection compared with untreated animals in experiment 1. It counts as functional. In outline: (§1)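 Outbred male ICR mice (18–20 g), X-irradiated 400 r 24 h before infection. C. albicans A26 blastospores, 2×10^6 per mouse, given iv by lateral tail vein. Dosed 0.2 mL at 20, 10 and 5 mg/kg at 0, 4, 24 and 48 h post-infection, in 4.0% hydroxypropyl cyclodextrin/sodium acetate pH 7.0/1.75% dextrose. Survival followed 7 days; ED50 by Reed and Muench.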

The species entered for assay [2] is Mus musculus. The assay is described as follows: Evaluated for tail vein toxicity assay in male ICR mice; Partial positive. It counts as functional, organism-based.
The test system of the next assay is Aspergillus fumigatus. Briefly: In vitro potency against Aspergillus fumigatus. Type of assay: functional. In outline: (§2)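 Broth microdilution in Sabouraud broth. Compounds were dissolved in DMSO and diluted to 20 μg/mL final in the first well, then serially 2-fold. Yeasts were grown on Sabouraud dextrose agar at 35 °C for 24 h, suspended in saline and adjusted to 2×10^5/mL in broth. A. fumigatus spores were taken from potato dextrose agar mycelia into 0.1% Tween 80/saline. MIC was the lowest concentration giving 90–100% visible growth inhibition versus controls.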

The subject of another assay is Candida albicans. Briefly: In vitro potency against Candida albicans. It counts as functional. In outline: as §2
A further assay concerns Cryptococcus neoformans. Briefly: In vitro potency against Cryptococcus neoformans. It counts as functional. In outline:
as §2

Assay [3] is filed under the species Mus musculus. Briefly: Drug concentration required to achieve 50% survival of fungal infection compared with untreated animals in experiment 2. Type of assay: functional. In outline:
as §1

Assay [4] is filed under the species Mus musculus. The assay is described as follows: Evaluated for tail vein toxicity assay in male ICR mice; Negative. Type of assay: functional, organism-based.
Assay [5] is filed under the species Mus musculus. The assay is described as follows: Evaluated for tail vein toxicity assay in male ICR mice; Positive. It counts as functional, organism-based.

What is called ED50 is the midpoint of the dose-response relation. Lower therefore signals an effect at a small dose. With `C/C=C1\NC(=O)[C@H]([C@H](C)O)NC(=O)[C@H](CCN)NC(=O)[C@H](CCCCNC(=O)OCc2oc(=O)oc2C)NC(=O)[C@H](CC(=O)O)NC(=O)[C@@H](CCNC(=O)OCc2oc(=O)oc2C)NC(=O)[C@@H](NC(=O)C[C@H](O)CCCCCCCCCCCCC)COC(=O)[C@H]([C@H](O)CCl)NC(=O)[C@H]([C@H](O)C(=O)O)NC1=O`, the ED50 in the assay listed under Mus musculus [1] was more than 20 mg/kg. Also, the Activity result in the assay filed under Mus musculus [2] is reported as “Partial positive”.
What is called MIC is the least concentration at which growth counts as inhibited. Lower therefore signals greater potency. As for `C/C=C1\NC(=O)[C@H]([C@H](C)O)NC(=O)[C@H](CCNC(=O)OCc2oc(=O)oc2C)NC(=O)[C@H](CCCCNC(=O)OCc2oc(=O)oc2C)NC(=O)[C@H](CC(=O)O)NC(=O)[C@@H](CCNC(=O)OCc2oc(=O)oc2C)NC(=O)[C@@H](NC(=O)C[C@H](O)CCCCCCCCCCC)COC(=O)[C@H]([C@H](O)CCl)NC(=O)[C@H]([C@H](O)C(=O)O)NC1=O`, the MIC with Aspergillus fumigatus was more than 20 µg/mL; with Candida albicans it was more than 20 µg/mL; with Cryptococcus neoformans, 10 µg/mL (≈ 5.97 µM). Besides, the ED50 in the assay filed under Mus musculus [3] was determined as 7.8 mg/kg; in the assay filed under Mus musculus [1] it was 6.85 mg/kg. In addition, in the assay filed under Mus musculus [4], the Activity entry was “Negative”.
On to `C/C=C1\NC(=O)[C@H]([C@H](C)O)NC(=O)[C@H](CCN)NC(=O)[C@H](CCCCN)NC(=O)[C@H](CC(=O)O)NC(=O)[C@@H](CCN)NC(=O)[C@@H](NC(=O)C[C@H](O)CCCCCCCCCCC)COC(=O)[C@H]([C@H](O)CCl)NC(=O)[C@H]([C@H](O)C(=O)O)NC1=O` [PSEUDOMYCIN B] ({Tetradecanoyl(3R-OH)}-S[dDab]DK[Dab][aThr][Dhb][Asp(3S-OH)][Thr(4-Cl)]; ester 1-C), for which the figures for the MIC against Aspergillus fumigatus, in the assay on Candida albicans and against Cryptococcus neoformans were more than 20 µg/mL, 0.625 µg/mL (≈ 0.517 µM) and 0.078 µg/mL (≈ 0.0646 µM), respectively. Also, in the assay filed under Mus musculus [3], the median effective dose (ED50) was 3.8 mg/kg. Moreover, the Activity entry in the assay listed under Mus musculus [5] was “Positive”.
In the case of `C/C=C1\NC(=O)[C@H]([C@H](C)O)NC(=O)[C@H](CCNC(=O)OCc2oc(=O)oc2C)NC(=O)[C@H](CCCCN)NC(=O)[C@H](CC(=O)O)NC(=O)[C@@H](CCN)NC(=O)[C@@H](NC(=O)C[C@H](O)CCCCCCCCCCC)COC(=O)[C@H]([C@H](O)CCl)NC(=O)[C@H]([C@H](O)C(=O)O)NC1=O`, the MIC was more than 20 µg/mL with Aspergillus fumigatus, 5 µg/mL (≈ 3.67 µM) against Candida albicans and 1.3 µg/mL (≈ 0.953 µM) in the assay with Cryptococcus neoformans. In the assay filed under Mus musculus [1], this compound yielded an ED50 of 5.95 mg/kg. Moreover, the Activity result in the assay filed under Mus musculus [4] was “Negative”.
As for `C/C=C1\NC(=O)[C@H]([C@H](C)O)NC(=O)[C@H](CCN)NC(=O)[C@H](CCCCN)NC(=O)[C@H](CC(=O)O)NC(=O)[C@@H](CCN)NC(=O)[C@@H](NC(=O)C[C@H](O)CCCCCCCCCCCCC)COC(=O)[C@H]([C@H](O)CCl)NC(=O)[C@H]([C@H](O)C(=O)O)NC1=O`, the MIC was 10 µg/mL (≈ 8.09 µM) in the assay with Aspergillus fumigatus, 0.312 µg/mL (≈ 0.252 µM) with Candida albicans and less than 0.02 µg/mL with Cryptococcus neoformans. Moreover, the ED50 in the assay filed under Mus musculus [3] came out at 12.4 mg/kg; in the assay listed under Mus musculus [1], 7.8 mg/kg. The Activity entry in the assay filed under Mus musculus [5] was “Positive”.
For the compound `C/C=C1\NC(=O)[C@H]([C@H](C)O)NC(=O)[C@H](CCNC(=O)OCc2oc(=O)oc2C)NC(=O)[C@H](CCCCNC(=O)OCc2oc(=O)oc2C)NC(=O)[C@H](CC(=O)O)NC(=O)[C@@H](CCNC(=O)OCc2oc(=O)oc2C)NC(=O)[C@@H](NC(=O)C[C@H](O)CCCCCCCCCCCCC)COC(=O)[C@H]([C@H](O)CCl)NC(=O)[C@H]([C@H](O)C(=O)O)NC1=O`, the MIC in the assay with Aspergillus fumigatus was more than 20 µg/mL; in the assay with Candida albicans it was more than 20 µg/mL; in the assay on Cryptococcus neoformans, 5 µg/mL (≈ 2.93 µM). Further, the values for the ED50 in the assay listed under Mus musculus [3] and in the assay filed under Mus musculus [1] were 10.8 mg/kg and 12.4 mg/kg, respectively. Besides, the Activity result in the assay listed under Mus musculus [4] was “Negative”.
As to `C/C=C1\NC(=O)[C@H]([C@H](C)O)NC(=O)[C@H](CCN)NC(=O)[C@H](CCCCNC(=O)OCc2oc(=O)oc2C)NC(=O)[C@H](CC(=O)O)NC(=O)[C@@H](CCNC(=O)OCc2oc(=O)oc2C)NC(=O)[C@@H](NC(=O)C[C@H](O)CCCCCCCCCCC)COC(=O)[C@H]([C@H](O)CCl)NC(=O)[C@H]([C@H](O)C(=O)O)NC1=O`, the MIC in the assay on Aspergillus fumigatus is more than 20 µg/mL; in the assay with Candida albicans, 5 µg/mL (≈ 3.29 µM); against Cryptococcus neoformans, 0.3 µg/mL (≈ 0.197 µM). This compound displayed an ED50 in the assay listed under Mus musculus [1] of 7.07 mg/kg. For the same compound, the Activity result in the assay listed under Mus musculus [2] was “Partial positive”.
`C/C=C1\NC(=O)[C@H]([C@H](C)O)NC(=O)[C@H](CCNC(=O)OCc2oc(=O)oc2C)NC(=O)[C@H](CCCCN)NC(=O)[C@H](CC(=O)O)NC(=O)[C@@H](CCN)NC(=O)[C@@H](NC(=O)C[C@H](O)CCCCCCCCCCCCC)COC(=O)[C@H]([C@H](O)CCl)NC(=O)[C@H]([C@H](O)C(=O)O)NC1=O`: in the assay listed under Mus musculus [1], the ED50 amounted to 9 mg/kg. In the assay filed under Mus musculus [2], the Activity entry was “Partial positive”.
